Experimental data reported in ChEMBL document CHEMBL5154945, “Discovery and Optimization of Pyrrolopyrimidine Derivatives as Selective Disruptors of the Perinucleolar Compartment, a Marker of Tumor Progression toward Metastasis” (J Med Chem, 2022).

Tests used:
PC-3M [1] = assay: Antiproliferative activity against human PC-3M cells expressing PTB/GFP fusion protein assessed as cell growth inhibition at < 100 nM and measured every four hrs for 130 hrs by IncuCyte zoom live cell analysis; type: functional, cell-based; details: DDE = dose-dependent effect
Procedure, shortened: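 PC3M cells stably expressing GFP-PTB, grown in DMEM with 10% FBS and 1% penicillin/streptomycin, seeded at 1.25×10^4 cells/ml in 384-well plates and left overnight at 37 °C, 5% CO2. Compound added in DMEM to give 11 final concentrations from 10 nM to 20 μM. Brightfield images were taken every 4 h for about 130 h and scored as percent confluence.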

PC-3M [2] = assay: Cytotoxicity against human PC-3M cells expressing PTB/GFP fusion protein assessed as reduction in ATP level at 20 uM and measured after 24 to 48 hrs by ATPlite luminescence assay; type: toxicity, cell-based; details: time 24-48 hrs
PC-3M [3] = assay: Antiproliferative activity against human PC-3M cells expressing PTB/GFP fusion protein assessed as reduction of nucleolar volume at 1 to 30 uM measured after 24 hrs by Nucleolar-id Green Detection based confocal microscopic analysis; type: functional, cell-based; details: dose 1-30 µM, DDE = dose-dependent effect
Procedure, shortened: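 PC-3M cells grown in RPMI 1640 with 10% FBS and penicillin/streptomycin, trypsinized at 70% confluence, and seeded at 2×10^5 cells/mL overnight at 37 °C, 5% CO₂. Medium replaced with compound or 1% DMSO for 24 h. Nucleoli stained with Nucleolar-ID Green and nuclei with Hoechst 33342, then imaged by confocal microscopy. Bright green objects in three images per condition normalized to nuclei count; vehicle set to 100.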

CCRF-CEM = assay: Anticancer activity against human CCRF-CEM cells assessed as cell growth inhibition; type: functional, cell-based; details: dose 1-100 µM, DDE = dose-dependent effect
HL-60(TB) = assay: Anticancer activity against human HL-60(TB) cells assessed as cell growth inhibition; type: functional, cell-based; details: dose 1-100 µM, DDE = dose-dependent effect
K562 = assay: Anticancer activity against human K562 cells assessed as cell growth inhibition; type: functional, cell-based; details: dose 1-100 µM, DDE = dose-dependent effect
MOLT-4 = assay: Anticancer activity against human MOLT-4 cells assessed as cell growth inhibition; type: functional, cell-based; details: dose 1-100 µM, DDE = dose-dependent effect
RPMI-8226 = assay: Anticancer activity against human RPMI-8226 cells assessed as cell growth inhibition; type: functional, cell-based; details: dose 1-100 µM, DDE = dose-dependent effect
SR = assay: Anticancer activity against human SR cells assessed as cell growth inhibition; type: functional, cell-based; details: dose 1-100 µM, DDE = dose-dependent effect
A549 = assay: Anticancer activity against human A549 cells assessed as cell growth inhibition; type: functional, cell-based; details: dose 1-100 µM, DDE = dose-dependent effect
EKVX = assay: Anticancer activity against human EKVX cells assessed as cell growth inhibition; type: functional, cell-based; details: dose 1-100 µM, DDE = dose-dependent effect
HOP-62 = assay: Anticancer activity against human HOP-62 cells assessed as cell growth inhibition; type: functional, cell-based; details: dose 1-100 µM, DDE = dose-dependent effect
NCI-H226 = assay: Anticancer activity against human NCI-H226 cells assessed as cell growth inhibition; type: functional, cell-based; details: dose 1-100 µM, DDE = dose-dependent effect
NCI-H23 = assay: Anticancer activity against human NCI-H23 cells assessed as cell growth inhibition; type: functional, cell-based; details: dose 1-100 µM, DDE = dose-dependent effect
NCI-H322M = assay: Anticancer activity against human NCI-H322M cells assessed as cell growth inhibition; type: functional, cell-based; details: dose 1-100 µM, DDE = dose-dependent effect
NCI-H460 = assay: Anticancer activity against human NCI-H460 cells assessed as cell growth inhibition; type: functional, cell-based; details: dose 1-100 µM, DDE = dose-dependent effect
NCI-H522 = assay: Anticancer activity against human NCI-H522 cells assessed as cell growth inhibition; type: functional, cell-based; details: dose 1-100 µM, DDE = dose-dependent effect
COLO 205 = assay: Anticancer activity against human COLO 205 cells assessed as cell growth inhibition; type: functional, cell-based; details: dose 1-100 µM, DDE = dose-dependent effect
HCC 2998 = assay: Anticancer activity against human HCC 2998 cells assessed as cell growth inhibition; type: functional, cell-based; details: dose 1-100 µM, DDE = dose-dependent effect
HCT-116 = assay: Anticancer activity against human HCT-116 cells assessed as cell growth inhibition; type: functional, cell-based; details: dose 1-100 µM, DDE = dose-dependent effect
HCT-15 = assay: Anticancer activity against human HCT-15 cells assessed as cell growth inhibition; type: functional, cell-based; details: dose 1-100 µM, DDE = dose-dependent effect
HT-29 = assay: Anticancer activity against human HT-29 cells assessed as cell growth inhibition; type: functional, cell-based; details: dose 1-100 µM, DDE = dose-dependent effect
KM12 = assay: Anticancer activity against human KM12 cells assessed as cell growth inhibition; type: functional, cell-based; details: dose 1-100 µM, DDE = dose-dependent effect
SW-620 = assay: Anticancer activity against human SW-620 cells assessed as cell growth inhibition; type: functional, cell-based; details: dose 1-100 µM, DDE = dose-dependent effect
SF-268 = assay: Anticancer activity against human SF-268 cells assessed as cell growth inhibition; type: functional, cell-based; details: dose 1-100 µM, DDE = dose-dependent effect
SF-295 = assay: Anticancer activity against human SF-295 cells assessed as cell growth inhibition; type: functional, cell-based; details: dose 1-100 µM, DDE = dose-dependent effect
SF-539 = assay: Anticancer activity against human SF-539 cells assessed as cell growth inhibition; type: functional, cell-based; details: dose 1-100 µM, DDE = dose-dependent effect
SNB-19 = assay: Anticancer activity against human SNB-19 cells assessed as cell growth inhibition; type: functional, cell-based; details: dose 1-100 µM, DDE = dose-dependent effect
SNB-75 = assay: Anticancer activity against human SNB-75 cells assessed as cell growth inhibition; type: functional, cell-based; details: dose 1-100 µM, DDE = dose-dependent effect
U-251 = assay: Anticancer activity against human U-251 cells assessed as cell growth inhibition; type: functional, cell-based; details: dose 1-100 µM, DDE = dose-dependent effect
LOX IMVI = assay: Anticancer activity against human LOX IMVI cells assessed as cell growth inhibition; type: functional, cell-based; details: dose 1-100 µM, DDE = dose-dependent effect
Malme-3M = assay: Anticancer activity against human Malme-3M cells assessed as cell growth inhibition; type: functional, cell-based; details: dose 1-100 µM, DDE = dose-dependent effect
M14 = assay: Anticancer activity against human M14 cells assessed as cell growth inhibition; type: functional, cell-based; details: dose 1-100 µM, DDE = dose-dependent effect
MDA-MB-435 = assay: Anticancer activity against human MDA-MB-435 cells assessed as cell growth inhibition; type: functional, cell-based; details: dose 1-100 µM, DDE = dose-dependent effect
SK-MEL-2 = assay: Anticancer activity against human SK-MEL-2 cells assessed as cell growth inhibition; type: functional, cell-based; details: dose 1-100 µM, DDE = dose-dependent effect
SK-MEL-28 = assay: Anticancer activity against human SK-MEL-28 cells assessed as cell growth inhibition; type: functional, cell-based; details: dose 1-100 µM, DDE = dose-dependent effect
SK-MEL-5 = assay: Anticancer activity against human SK-MEL-5 cells assessed as cell growth inhibition; type: functional, cell-based; details: dose 1-100 µM, DDE = dose-dependent effect
UACC-257 = assay: Anticancer activity against human UACC-257 cells assessed as cell growth inhibition; type: functional, cell-based; details: dose 1-100 µM, DDE = dose-dependent effect
UACC-62 = assay: Anticancer activity against human UACC-62 cells assessed as cell growth inhibition; type: functional, cell-based; details: dose 1-100 µM, DDE = dose-dependent effect
IGROV-1 = assay: Anticancer activity against human IGROV-1 cells assessed as cell growth inhibition; type: functional, cell-based; details: dose 1-100 µM, DDE = dose-dependent effect
OVCAR-3 = assay: Anticancer activity against human OVCAR-3 cells assessed as cell growth inhibition; type: functional, cell-based; details: dose 1-100 µM, DDE = dose-dependent effect
OVCAR-4 = assay: Anticancer activity against human OVCAR-4 cells assessed as cell growth inhibition; type: functional, cell-based; details: dose 1-100 µM, DDE = dose-dependent effect
OVCAR-5 = assay: Anticancer activity against human OVCAR-5 cells assessed as cell growth inhibition; type: functional, cell-based; details: dose 1-100 µM, DDE = dose-dependent effect
OVCAR-8 = assay: Anticancer activity against human OVCAR-8 cells assessed as cell growth inhibition; type: functional, cell-based; details: dose 1-100 µM, DDE = dose-dependent effect
NCI/ADR-RES = assay: Anticancer activity against human NCI/ADR-RES cells assessed as cell growth inhibition; type: functional, cell-based; details: dose 1-100 µM, DDE = dose-dependent effect
SK-OV-3 = assay: Anticancer activity against human SK-OV-3 cells assessed as cell growth inhibition; type: functional, cell-based; details: dose 1-100 µM, DDE = dose-dependent effect
786-0 = assay: Anticancer activity against human 786-0 cells assessed as cell growth inhibition; type: functional, cell-based; details: dose 1-100 µM, DDE = dose-dependent effect
A498 = assay: Anticancer activity against human A498 cells assessed as cell growth inhibition; type: functional, cell-based; details: dose 1-100 µM, DDE = dose-dependent effect
ACHN = assay: Anticancer activity against human ACHN cells assessed as cell growth inhibition; type: functional, cell-based; details: dose 1-100 µM, DDE = dose-dependent effect
CAKI-1 = assay: Anticancer activity against human CAKI-1 cells assessed as cell growth inhibition; type: functional, cell-based; details: dose 1-100 µM, DDE = dose-dependent effect
RXF 393 = assay: Anticancer activity against human RXF 393 cells assessed as cell growth inhibition; type: functional, cell-based; details: dose 1-100 µM, DDE = dose-dependent effect
SN12C = assay: Anticancer activity against human SN12C cells assessed as cell growth inhibition; type: functional, cell-based; details: dose 1-100 µM, DDE = dose-dependent effect
TK-10 = assay: Anticancer activity against human TK-10 cells assessed as cell growth inhibition; type: functional, cell-based; details: dose 1-100 µM, DDE = dose-dependent effect
UO-31 = assay: Anticancer activity against human UO-31 cells assessed as cell growth inhibition; type: functional, cell-based; details: dose 1-100 µM, DDE = dose-dependent effect
PC-3 = assay: Anticancer activity against human PC-3 cells assessed as cell growth inhibition; type: functional, cell-based; details: dose 1-100 µM, DDE = dose-dependent effect
DU-145 = assay: Anticancer activity against human DU-145 cells assessed as cell growth inhibition; type: functional, cell-based; details: dose 1-100 µM, DDE = dose-dependent effect
MCF7 = assay: Anticancer activity against human MCF7 cells assessed as cell growth inhibition; type: functional, cell-based; details: dose 1-100 µM, DDE = dose-dependent effect
MDA-MB-231 = assay: Anticancer activity against human MDA-MB-231 cells assessed as cell growth inhibition; type: functional, cell-based; details: dose 1-100 µM, DDE = dose-dependent effect
Hs-578T = assay: Anticancer activity against human Hs-578T cells assessed as cell growth inhibition; type: functional, cell-based; details: dose 1-100 µM, DDE = dose-dependent effect
BT-549 = assay: Anticancer activity against human BT-549 cells assessed as cell growth inhibition; type: functional, cell-based; details: dose 1-100 µM, DDE = dose-dependent effect
T47D = assay: Anticancer activity against human T47D cells assessed as cell growth inhibition; type: functional, cell-based; details: dose 1-100 µM, DDE = dose-dependent effect
MDA-MB-468 = assay: Anticancer activity against human MDA-MB-468 cells assessed as cell growth inhibition; type: functional, cell-based; details: dose 1-100 µM, DDE = dose-dependent effect

N=c1c2c(-c3ccccc3)c(-c3ccccc3)n(Cc3ccccc3)c2ncn1CCCO
Activity (PC-3M [1]): Dde | Activity (PC-3M [2]): Toxic | Activity (PC-3M [3]): Dde | Activity (CCRF-CEM): Dde | Activity (HL-60(TB)): Dde | Activity (K562): Dde | Activity (MOLT-4): Dde | Activity (RPMI-8226): Dde | Activity (SR): Dde | Activity (A549): Dde | Activity (EKVX): Dde | Activity (HOP-62): Dde | Activity (NCI-H226): Dde | Activity (NCI-H23): Dde | Activity (NCI-H322M): Dde | Activity (NCI-H460): Dde | Activity (NCI-H522): Dde | Activity (COLO 205): Dde | Activity (HCC 2998): Dde | Activity (HCT-116): Dde | Activity (HCT-15): Dde | Activity (HT-29): Dde | Activity (KM12): Dde | Activity (SW-620): Dde | Activity (SF-268): Dde | Activity (SF-295): Dde | Activity (SF-539): Dde | Activity (SNB-19): Dde | Activity (SNB-75): Dde | Activity (U-251): Dde | Activity (LOX IMVI): Dde | Activity (Malme-3M): Dde | Activity (M14): Dde | Activity (MDA-MB-435): Dde | Activity (SK-MEL-2): Dde | Activity (SK-MEL-28): Dde | Activity (SK-MEL-5): Dde | Activity (UACC-257): Dde | Activity (UACC-62): Dde | Activity (IGROV-1): Dde | Activity (OVCAR-3): Dde | Activity (OVCAR-4): Dde | Activity (OVCAR-5): Dde | Activity (OVCAR-8): Dde | Activity (NCI/ADR-RES): Dde | Activity (SK-OV-3): Dde | Activity (786-0): Dde | Activity (A498): Dde | Activity (ACHN): Dde | Activity (CAKI-1): Dde | Activity (RXF 393): Dde | Activity (SN12C): Dde | Activity (TK-10): Dde | Activity (UO-31): Dde | Activity (PC-3): Dde | Activity (DU-145): Dde | Activity (MCF7): Dde | Activity (MDA-MB-231): Dde | Activity (Hs-578T): Dde | Activity (BT-549): Dde | Activity (T47D): Dde | Activity (MDA-MB-468): Dde
